Experimental data published in ChEMBL document CHEMBL2169868, “Flavone-based novel antidiabetic and antidyslipidemic agents” (J Med Chem, 2012).

Assays:
[1] = Plasma clearance in Sprague-Dawley rat at 25 mg/kg, po by LC-MS/MS method; format: ADME, organism-based; design: dose 25 mg/kg, route oral
In short: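 Male Sprague−Dawley rats given a single 25 mg/kg oral dose (aqueous 0.5% methyl cellulose suspension for one compound). Blood drawn from 0.08 to 48 h. LC-MS/MS, linear range 0.78−400 ng/mL.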

Syrian golden hamster [2] = assay: Reduction in body weight in high fructose and high-fat diet fed dyslipidemic Syrian golden hamster model at 30 mg/kg/day, po for 7 days; format: functional, Mesocricetus auratus; design: scale not given: the % may be the effect or the level left
In short: (§1)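 HFD-fed Syrian golden hamsters, six per group, fed a high-fructose diet. Oral dosing in 1% gum acacia for 7 days. Sham group received vehicle. Plasma TG was measured and body weight tracked. Results given as % change versus HFD control.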

Syrian golden hamster [3] = assay: Antidyslipidemic activity in high fructose and high-fat diet fed dyslipidemic Syrian golden hamster model assessed as reduction in glycerol level at 100 mg/kg/day, po for 7 days; format: functional, Mesocricetus auratus; design: scale not given: the % may be the effect or the level left
In short: (§2)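 Syrian golden hamsters fed high-fructose high-fat diet; oral dosing in 1% gum acacia at 10, 30, 100 mg/kg (or 25 mg/kg) for 7 days, sham control given vehicle; plasma TG, cholesterol, LDL-C, HDL-C, glycerol and NEFA (kits), lipoprotein lipase activity and body weight; % change versus HFD control, six hamsters per group.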

Syrian golden hamster [4] = assay: Antidyslipidemic activity in high fructose and high-fat diet fed dyslipidemic Syrian golden hamster model assessed as increase in HDL-cholesterol level at 30 mg/kg/day, po for 7 day, po; format: functional, Mesocricetus auratus; in short: as §2
Syrian golden hamster [5] = assay: Antidyslipidemic activity in high fructose and high-fat diet fed dyslipidemic Syrian golden hamster model assessed as reduction in glycerol level at 10 mg/kg/day, po for 7 day, po; format: functional, Mesocricetus auratus; design: scale not given: the % may be the effect or the level left; in short: as §2
Syrian golden hamster [6] = assay: Antidyslipidemic activity in high fructose and high-fat diet fed dyslipidemic Syrian golden hamster model assessed as reduction in cholesterol level at 25 mg/kg/day for 7 days; format: functional, Mesocricetus auratus; design: scale not given: the % may be the effect or the level left
Syrian golden hamster [7] = assay: Antidyslipidemic activity in high fructose and high-fat diet fed dyslipidemic Syrian golden hamster model assessed as reduction in triglyceride level at 25 mg/kg/day for 7 days; format: functional, Mesocricetus auratus; design: scale not given: the % may be the effect or the level left; in short: as §1
Mus musculus [8] = assay: Antidiabetic activity in diabetic C57BL/KsJ db/db mouse model assessed as improvement in glucose tolerance in hyperglycemia at 10 mg/kg, po measured 2 hrs post dose; format: functional
Mus musculus [9] = assay: Antidyslipidemic activity in diabetic C57BL/KsJ db/db mouse model assessed as reduction in plasma triglyceride level at 25 mg/kg, po qd for 10 days; format: functional; design: scale not given: the % may be the effect or the level left
In short: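 db/db mice (blood glucose 200−350, TG 170−250, cholesterol 170−250, HDL-C 32−40 mg/dL) dosed orally at 25 mg/kg daily for 10 days; retro-orbital blood taken on day 11 for plasma TG, cholesterol and HDL-C (and HDL-C/CHOL ratio); mean % change versus vehicle control, 5 mice per group; Student t test.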

Mus musculus [10] = assay: Antihyperglycemic activity in diabetic C57BL/KsJ db/db mouse model assessed as reduction in hyperglycemia at 25 mg/kg, po qd for 10 days; format: functional; design: scale not given: the % may be the effect or the level left
In short: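 db/db mice (C57BL/KsJ, 12−18 weeks, 40−50 g, glucose 200−350 mg/dL), housed at 23 ± 2.0 °C on a 12 h light cycle. Oral dosing daily for 10 days. Blood glucose checked each morning through day 9. Body weight recorded daily from day 1 to day 10. Mean % change versus vehicle, 5 mice per group; Student t test.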

Compound `CC(C)(C)NC[C@H](O)COc1ccc2c(=O)cc(-c3cc(OCc4ccccc4)cc(OCc4ccccc4)c3)oc2c1` has a CL/F [1] of 62.5 mL/min/kg, an Activity (Syrian golden hamster [2]) of 10.2% and an Activity (Syrian golden hamster [3]) of 50.5%. For the same compound, the Activity (Syrian golden hamster [4]) was 21%, the Activity (Syrian golden hamster [5]) was 14.4% and the Activity (Syrian golden hamster [6]) was 24.4%. For the same compound, the Activity (Syrian golden hamster [7]) was 34.7%, the Activity (Mus musculus [8]) was 39.9% and the Activity (Mus musculus [9]) was 27.4%. The Activity (Mus musculus [10]) was 55.4%.
